From ChEMBL document CHEMBL3286255, “Rational design and synthesis of novel thiazolidin-4-ones as non-nucleoside HIV-1 reverse transcriptase inhibitors” (Bioorg Med Chem, 2014) come the findings set out here.

As usually defined, the inhibition is how much of the control response was suppressed. Low readings indicate little suppression, high ones strong suppression. By pEC50 is commonly meant the negative decadic logarithm of the EC50, by convention in mol/L. The term CC50 denotes the concentration that lowers cell viability or growth by half. A high value points to better tolerance by the cells.

Data set [1] has as its system Human immunodeficiency virus. As to the kind of experiment: Inhibition of HIV reverse transcriptase at 100 ug/ml after 1 hr by ELISA relative to control. The method, boiled down: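 Kit ELISA for HIV RT. Template/primer, biotin- and DIG-labelled dNTPs and RT enzyme in lysis buffer incubated 1 h at 37 °C. Product captured on streptavidin, detected with anti-DIG-peroxidase and ABTS substrate, and read at 405 nm. Percent inhibition calculated against a no-inhibitor sample.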
(ELISA stands for enzyme-linked immunosorbent assay.)

Data set [2] relates to Human immunodeficiency virus 1. As to the kind of experiment: Antiviral activity against X4 tropic Human immunodeficiency virus 1 UG070 subtype D infected in human TZM-bl cells assessed as reduction in virus-induced cytopathic effect after 48 hrs by luminescence assay. In kind it is functional, organism-based. Conditions: Human immunodeficiency virus 1, UG070 subtype D, TZM-bl, 48 h; read-out: EC50. The method, boiled down: (§1)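 TZM-bl cells (HeLa-derived; CD4, CXCR4, CCR5; LTR-driven luciferase) seeded 1×10^4/well, left overnight at 37 °C, 5% CO2, then infected with 400 TCID50 virus for 2 h. Serial compound dilutions added in duplicate, only at levels giving >50% viability. […] Mean of two independent assays; nevirapine as positive control.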
A general note: Protection from cytopathic effect is a common read-out in antiviral testing.

Data set [3] concerns Human immunodeficiency virus 1. As to the kind of experiment: Antiviral activity against R5 tropic Human immunodeficiency virus 1 VB59 subtype C infected in human TZM-bl cells assessed as reduction in virus-induced cytopathic effect after 48 hrs by luminescence assay. The note with it: Human immunodeficiency virus 1, VB59 subtype C, TZM-bl, 48 h; read-out: EC50. The format is functional, organism-based. The method, boiled down: as §1

Data set [4] is described as follows: Selectivity index, ratio of CC50 for human TZM-bl cells to EC50 for X4 tropic Human immunodeficiency virus 1 UG070 subtype D. In kind it is toxicity, cell-based. The note with it: read-out: Ratio CC50/EC50.
Data set [5] in a line: Selectivity index, ratio of CC50 for human TZM-bl cells to EC50 for R5 tropic Human immunodeficiency virus 1 VB59 subtype C. The format is toxicity, cell-based. Conditions: read-out: Ratio CC50/EC50.
Data set [6] has as its system Human immunodeficiency virus 1. As to the kind of experiment: Antiviral activity against X4 tropic Human immunodeficiency virus 1 3B subtype B infected in human TZM-bl cells assessed as reduction in virus-induced cytopathic effect after 48 hrs by luminescence assay. The format is functional, organism-based. The note with it: Human immunodeficiency virus 1, 3B subtype B, TZM-bl, 48 h; read-out: EC50. The method, boiled down:
as §1

Data set [7] concerns Human immunodeficiency virus 1. Put plainly: Antiviral activity against R5 tropic Human immunodeficiency virus 1 ADA5 subtype B infected in human TZM-bl cells assessed as reduction in virus-induced cytopathic effect after 48 hrs by luminescence assay. The note with it: Human immunodeficiency virus 1, ADA5 subtype B, TZM-bl, 48 h; read-out: EC50. The format is functional, organism-based. The method, boiled down: as §1

The nature of data set [8]: Cytotoxicity against human TZM-bl cells after 48 hrs by MTT assay. In kind it is cell-based. The method, boiled down:
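TZM-bl cells seeded 1×10^4/well and left overnight at 37 °C, 5% CO2. Medium then replaced with a two-fold dilution series of compound in quadruplicate. […] Mean of three independent assays.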

The nature of data set [9]: Selectivity index, ratio of CC50 for human TZM-bl cells to EC50 for X4 tropic Human immunodeficiency virus 1 3B subtype B. The format is toxicity, cell-based. The note with it: read-out: Ratio CC50/EC50.
Data set [10] is described as follows: Selectivity index, ratio of CC50 for human TZM-bl cells to EC50 for R5 tropic Human immunodeficiency virus 1 ADA5 subtype B. The format is toxicity, cell-based. The note with it: read-out: Ratio CC50/EC50.

pEC50: −log10 of the molar value.

The compound `Cc1ccnc2c1NC(=O)c1cccnc1N2C1CC1` [NEVIRAPINE] came in with an inhibition in [1] of 99.2%. Moreover, the pEC50 in data set [2], in [3], in data set [6] and in data set [7] was 7.52 throughout. For the same compound, the selectivity ratio in data set [4], in data set [5], in data set [9] and in [10] was 2060 each time. In data set [8], the CC50 at 48 h came out at 76.1 µM.
In data set [1], `Cc1ccc(S(=O)(=O)NN2C(=O)CSC2c2c(F)cccc2Cl)cc1` (stereo not given) showed an inhibition of 56.3%. Also, the pEC50 is 4.14 in data set [2], 4.09 in data set [3], 4.20 in data set [6] and 4.19 in data set [7]. For the same compound, the selectivity ratio in [4] was 1.87; in data set [5], 1.66; in [9] it was 2.15; in data set [10] it was 2.1. Besides, in data set [8], the CC50 at 48 h turned out to be 136 µM.
`COc1cc(OC)nc(N2C(=O)CSC2c2c(Cl)cccc2[N+](=O)[O-])n1` (stereo not given) came in with an inhibition in data set [1] of 79.4%. In addition, the negative logarithm of the EC50 (pEC50) in [2] was 6.57; in data set [3] it was 6.66; in data set [6], 7.00; in data set [7] it was 6.66. Besides, the selectivity ratio was found to be 298 in [4], 367 in data set [5], 806 in data set [9] and 366 in data set [10]. The same compound displayed a CC50 at 48 h in [8] of 80.6 µM.
With `O=C1CSC(c2c(F)cccc2F)N1c1ncnc2[nH]cnc12` (stereo not given), the inhibition in data set [1] came out at 70.4%. Besides, the pEC50 in data set [2] was 4.25; in data set [3], 4.41; in data set [6], 4.44; in data set [7], 4.56. Further, the selectivity ratio was 0.71 in [4], 1.05 in data set [5], 1.11 in data set [9] and 1.45 in data set [10]. Moreover, the CC50 at 48 h in data set [8] is 40.5 µM.
Turning to `COc1cc(OC)nc(N2C(=O)CSC2c2c(Cl)cccc2Cl)n1` (stereo not given), the inhibition in data set [1] came to 76.8%. Moreover, the pEC50 is 6.70 in [2], 6.92 in data set [3], 7.15 in data set [6] and 7.00 in data set [7]. The selectivity ratio came to 427 in data set [4], 662 in [5], 1220 in [9] and 855 in data set [10]. The same compound registered a CC50 at 48 h in data set [8] of 85.4 µM.
Turning to `O=C1CSC(c2c(F)cccc2F)N1Nc1ccccn1` (stereo not given), the inhibition in data set [1] stood at 64.7%. Besides, the pEC50 in data set [2] is 4.61; in [3], 4.77; in data set [6], 4.76; in data set [7] it was 4.79. The selectivity ratio in data set [4] amounted to 3.69; in data set [5], 5.36; in [9] it was 5.19; in [10] it was 5.56. For the same compound, in [8], the CC50 at 48 h came out at 90.1 µM.
`O=C1CSC(c2c(F)cccc2Cl)N1Nc1ccccn1` (stereo not given): the inhibition in data set [1] is 97.5%. The pEC50 in [2] was 5.33; in data set [3] it was 5.27; in data set [6], 5.68; in data set [7], 5.42. Moreover, the selectivity ratio came to 32.7 in data set [4], 28.7 in data set [5], 72.7 in data set [9] and 40.2 in data set [10]. This compound had a CC50 at 48 h in [8] of 153 µM.
In the case of `N#Cc1ccc(N2C(=O)CSC2c2c(Cl)cccc2Cl)nc1` (stereo not given), the inhibition in [1] was 42%. Besides, the pEC50 in [2] was 5.15; in [3], over 5.15; in [6], 4.69; in data set [7], 5.34. For the same compound, the selectivity ratio in [4] turned out to be 8.4; in data set [5], 8.4; in [9], 2.92; in [10], 13. Also, the CC50 at 48 h in data set [8] is 60 µM.
With `N#Cc1ccc(C2SCC(=O)N2c2ccc(C#N)cn2)cc1` (stereo not given), in [1], the inhibition is 30.4%. Besides, the pEC50 in data set [2] is 3.98; in data set [3] it was 4.10; in data set [6], 4.27; in [7], 4.13. In addition, the selectivity ratio worked out at 1.2 in data set [4], 1.59 in data set [5], 2.38 in data set [9] and 1.71 in data set [10]. Moreover, half-maximal cytotoxicity in data set [8] (CC50 at 48 h) was put at 128 µM.
In turn, `COc1cc(OC)nc(N2C(=O)CSC2c2c(OC)cccc2OC)n1` (stereo not given) had an inhibition in [1] of 93.8%. For the same compound, the pEC50 was 5.05 in data set [2], 5.14 in data set [3], 5.50 in data set [6] and 5.38 in data set [7]. For the same compound, the selectivity ratio in data set [4] was found to be 17.6; in data set [5], 21.5; in [9], 49.3; in data set [10], 37.8. In addition, the CC50 at 48 h in data set [8] is 156 µM.
For `Cc1cc(C)nc(N2C(=O)CSC2c2ccc(C#N)cc2)c1` (stereo not given), the inhibition in data set [1] was 37.9%. In addition, the pEC50 in [2] was 4.29; in [3] it was 4.33; in data set [6] it was 4.39; in [7] it was 4.58. The selectivity ratio in data set [4] is 2.9; in [5] it was 3.18; in data set [9] it was 3.66; in [10] it was 5.62. This compound also had a CC50 at 48 h in data set [8] of 148 µM.
With `N#Cc1ccc(NN2C(=O)CSC2c2c(F)cccc2F)cc1` (stereo not given), the inhibition in [1] worked out at 34.5%. Further, the pEC50 is 4.25 in data set [2], 4.31 in data set [3], 4.37 in data set [6] and 4.58 in [7]. Also, the selectivity ratio in data set [4] turned out to be 0.74; in data set [5], 0.86; in data set [9] it was 1; in [10], 1.58. Moreover, in data set [8], the CC50 at 48 h is 42.2 µM.
